Laboratory results as given in ChEMBL document CHEMBL1150361, “Inhibitors of tubulin polymerization: synthesis and biological evaluation of hybrids of vindoline, anhydrovinblastine and vinorelbine with thiocolchicine, podophyllotoxin and baccatin III” (2008).
Activity calls are given as the source filed them. No cut-off for these calls is given here.

Assays:
[1] = test system: A549; test: Cytotoxicity against human A549 cells after 24 hrs by MTS assay; type: functional, cell-based
In short: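 A549 cells seeded at 10³ cells/well, allowed to attach 24 h, then exposed to drug prepared in medium at 1, 10 or 100 µM for 24 h. MTS/PES reagent added, 1 h at 37 °C, absorbance read at 490 nm. Quintuplicate wells; viability expressed as percentage of control.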

[2] = molecular target: Tubulin (Sus scrofa) (UniProt P02554+P02550); test: Inhibition of pig brain tubulin polymerization at 10 uM
Chain of Tubulin (Sus scrofa) (P02550 whole entry, looked up): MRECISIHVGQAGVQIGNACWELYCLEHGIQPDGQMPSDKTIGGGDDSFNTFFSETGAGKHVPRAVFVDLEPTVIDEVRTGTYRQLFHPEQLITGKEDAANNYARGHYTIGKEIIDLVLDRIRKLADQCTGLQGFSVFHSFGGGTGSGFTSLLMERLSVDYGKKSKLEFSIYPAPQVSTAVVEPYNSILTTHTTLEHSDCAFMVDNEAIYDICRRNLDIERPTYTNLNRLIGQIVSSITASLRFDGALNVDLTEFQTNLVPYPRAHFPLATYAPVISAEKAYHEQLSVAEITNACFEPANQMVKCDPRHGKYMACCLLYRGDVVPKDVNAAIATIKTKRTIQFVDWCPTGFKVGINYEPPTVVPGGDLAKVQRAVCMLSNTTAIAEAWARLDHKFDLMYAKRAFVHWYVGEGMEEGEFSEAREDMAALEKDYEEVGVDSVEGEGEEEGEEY
Chain of Tubulin (Sus scrofa) (P02554 whole entry, looked up): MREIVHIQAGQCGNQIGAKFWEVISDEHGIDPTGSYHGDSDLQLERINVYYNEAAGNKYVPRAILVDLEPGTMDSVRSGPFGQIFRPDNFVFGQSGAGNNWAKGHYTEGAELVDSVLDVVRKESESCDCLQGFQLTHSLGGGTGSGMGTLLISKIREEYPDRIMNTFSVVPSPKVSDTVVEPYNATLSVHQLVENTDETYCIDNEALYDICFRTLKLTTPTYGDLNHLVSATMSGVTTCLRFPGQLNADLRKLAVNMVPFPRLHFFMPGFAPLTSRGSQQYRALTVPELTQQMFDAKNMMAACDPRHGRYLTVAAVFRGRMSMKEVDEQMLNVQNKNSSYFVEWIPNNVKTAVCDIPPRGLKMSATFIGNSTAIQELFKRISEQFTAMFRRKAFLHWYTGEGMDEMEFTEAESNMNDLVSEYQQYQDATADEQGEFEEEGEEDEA
In short: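 Tubulin purified from porcine brain by three warm-cold cycles plus anion-exchange to remove MAPs. Tubulin at 2.7 mg/ml was preincubated with drug (final 10 µM, 0.2% DMSO) in GTP-free K-Pipes pH 6.9 buffer with 10% glycerol, 15 min at 37 °C. Then 1 mM GTP was added and the mix held 30 min at 37 °C. Polymer and soluble fractions were separated at 30,000g and run on SDS-PAGE with Coomassie staining; densitometry; unpaired t-test.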

[3] = test system: A549; test: Cell cycle arrest in human A549 cells assessed as accumulation at G2/M phase at 10 uM at 24 hrs; type: functional
In short: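 A549 human lung carcinoma cells were grown in E-MEM with 10% FBS, 2 mM L-glutamine, penicillin and non-essential amino acids at 37 °C, 5% CO2. Cells were seeded at 10⁵–2·10⁵ per well, attached 24 h, then drug-treated (DMSO vehicle control) for 24 h at 37 °C. They were harvested by trypsin, stained for DNA with the CycleTEST PLUS kit, and analysed by flow cytometry for G2/M fraction.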

[4] = test system: A549; test: Cytotoxicity against human A549 cells at 10 uM after 24 hrs […]; type: functional, cell-based

SMILES | Activity [1] | Activity [2] | Activity [3] [%] | Activity [4]
CCC1=C[C@H]2CN(C1)Cc1c([nH]c3ccccc13)[C@@](C(=O)OC)(c1cc3c(cc1OC)N(C)[C@H]1[C@@](O)(C(=O)OC)[C@H](OC(=O)CCC(=O)N[C@H]4CCc5cc(OC)c(OC)c(OC)c5-c5ccc(SC)c(=O)cc54)[C@]4(CC)C=CCN5CC[C@]31[C@@H]54)C2 | Active |  |  | 
CC[C@]12C=CCN3CC[C@@]4(c5ccc(OC)cc5N(C)[C@H]4[C@@](O)(C(=O)OC)[C@@H]1OC(=O)CCC(=O)O[C@H]1c4cc5c(cc4[C@@H](c4cc(OC)c(OC)c(OC)c4)[C@H]4C(=O)OC[C@@H]41)OCO5)[C@@H]32 | Active |  |  | 
CC[C@]12C=CCN3CC[C@@]4(c5ccc(OC)cc5N(C)[C@H]4[C@@](O)(C(=O)OC)[C@@H]1OC(=O)CCC(=O)N[C@H]1CCc4cc(OC)c(OC)c(OC)c4-c4ccc(SC)c(=O)cc41)[C@@H]32 | Active | Active | 74 | 
CC[C@]12C=CCN3CC[C@@]4(c5ccc(OC)cc5N(C)[C@H]4[C@@](O)(C(=O)OC)[C@@H]1OC(=O)CCCCCCCCC(=O)N[C@H]1CCc4cc(OC)c(OC)c(OC)c4-c4ccc(SC)c(=O)cc41)[C@@H]32 | Active |  |  | 
CCC1=C[C@H]2CN(C1)Cc1c([nH]c3ccccc13)[C@@](C(=O)OC)(c1cc3c(cc1OC)N(C)[C@H]1[C@@](O)(C(=O)OC)[C@H](OC(=O)CCC(=O)O[C@H]4c5cc6c(cc5[C@@H](c5cc(OC)c(OC)c(OC)c5)[C@H]5C(=O)OC[C@@H]54)OCO6)[C@]4(CC)C=CCN5CC[C@]31[C@@H]54)C2 | Active |  |  | Active
CC[C@]12C=CCN3CC[C@@]4(c5ccc(OC)cc5N(C)[C@H]4[C@@](O)(C(=O)OC)[C@@H]1OC(=O)CCCCCCCCC(=O)OC1C[C@@]4(O)[C@@H](OC(=O)c5ccccc5)[C@@H]5[C@]6(OC(C)=O)CO[C@@H]6C[C@H](O[Si](CC)(CC)CC)[C@@]5(C)C(=O)[C@H](OC(C)=O)C(=C1C)C4(C)C)[C@@H]32 (some centres not stated) | Active | Active |  | 
CC[C@]12C=CCN3CC[C@@]4(c5ccc(OC)cc5N(C)[C@H]4[C@@](O)(C(=O)OC)[C@@H]1OC(=O)CCC(=O)OC1C[C@@]4(O)[C@@H](OC(=O)c5ccccc5)[C@@H]5[C@]6(OC(C)=O)CO[C@@H]6C[C@H](O[Si](CC)(CC)CC)[C@@]5(C)C(=O)[C@H](OC(C)=O)C(=C1C)C4(C)C)[C@@H]32 (some centres not stated) | Active |  |  | 
CC[C@]12C=CCN3CC[C@@]4(c5ccc(OC)cc5N(C)[C@H]4[C@@](O)(C(=O)OC)[C@@H]1OC(=O)CCCCCCCCC(=O)O[C@H]1c4cc5c(cc4[C@@H](c4cc(OC)c(OC)c(OC)c4)[C@H]4C(=O)OC[C@@H]41)OCO5)[C@@H]32 | Active |  |  | 
